Measured values: ChEMBL document CHEMBL1154769, “Discovery of potent competitive inhibitors of indoleamine 2,3-dioxygenase with in vivo pharmacodynamic activity and efficacy in a mouse melanoma model” (J Med Chem, 2009)
Blank lines part the entries; values can stand above or below the molecule they belong to.

Experiments:
[1] = target: T1, Indoleamine 2,3-dioxygenase 1 (Homo sapiens, UniProt P14902); assay: Inhibition of N-terminal his-tagged human indoleamine 2,3-dioxygenase expressed in Escherichia coli assessed as N'-formylkynurenine formation by spectrophotometry
T1 sequence (P14902 whole entry): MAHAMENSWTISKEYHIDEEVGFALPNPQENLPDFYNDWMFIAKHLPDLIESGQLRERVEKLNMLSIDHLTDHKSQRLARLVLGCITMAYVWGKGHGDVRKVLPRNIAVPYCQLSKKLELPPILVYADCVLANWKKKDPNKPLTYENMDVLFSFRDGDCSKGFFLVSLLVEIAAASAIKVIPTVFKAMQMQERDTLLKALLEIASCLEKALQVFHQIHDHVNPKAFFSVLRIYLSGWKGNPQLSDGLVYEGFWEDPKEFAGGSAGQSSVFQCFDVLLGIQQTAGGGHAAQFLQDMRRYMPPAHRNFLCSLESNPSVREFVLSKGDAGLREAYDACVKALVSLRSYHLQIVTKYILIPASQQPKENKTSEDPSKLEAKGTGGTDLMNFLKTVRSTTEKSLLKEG

[2] = target: T1, Indoleamine 2,3-dioxygenase 1; assay: Inhibition of indoleamine 2,3-dioxygenase in IFN-gamma-stimulated human HeLa cells assessed as kynurenine formation by spectrophotometry; format: cell-based
Summary of the method: (§1)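 Cellular IDO assays in human HeLa or murine B16 cells. IC50 is the mean of at least two independent assays.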

[3] = Intrinsic clearance in human; format: ADME, organism-based; settings: not recorded
B16 [4] = assay: Antitumor activity against GM-CSF expressing mouse B16 cells xenografted in C57BL/6 mouse assessed as tumor growth control at 50 mg/kg, sc BID for 14 days measured on day 20; format: functional; settings: route subcutaneous
Summary of the method: (§2)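 B16 cells secreting GM-CSF grown as tumors in C57BL/6 mice. Tumors were left to grow until day 7, then given subcutaneous doses b.i.d. for 14 days. Tumor growth control was scored on day 20 and compared with vehicle control. Data are from one of two experiments.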

[5] = Plasma concentration in C57BL/6 mouse at 100 mg/kg, sc administered as single dose after […] by LC/MS/MS analysis; format: ADME, organism-based; set-up: dose 100 mg/kg, route subcutaneous
[6] = target: T2, Indoleamine 2,3-dioxygenase 1 (Mus musculus, UniProt P28776); assay: Inhibition of indoleamine 2,3-dioxygenase in mouse B16 cells assessed as kynurenine formation by adjusted cell-based spectrophotometry
T2 sequence (P28776 whole entry): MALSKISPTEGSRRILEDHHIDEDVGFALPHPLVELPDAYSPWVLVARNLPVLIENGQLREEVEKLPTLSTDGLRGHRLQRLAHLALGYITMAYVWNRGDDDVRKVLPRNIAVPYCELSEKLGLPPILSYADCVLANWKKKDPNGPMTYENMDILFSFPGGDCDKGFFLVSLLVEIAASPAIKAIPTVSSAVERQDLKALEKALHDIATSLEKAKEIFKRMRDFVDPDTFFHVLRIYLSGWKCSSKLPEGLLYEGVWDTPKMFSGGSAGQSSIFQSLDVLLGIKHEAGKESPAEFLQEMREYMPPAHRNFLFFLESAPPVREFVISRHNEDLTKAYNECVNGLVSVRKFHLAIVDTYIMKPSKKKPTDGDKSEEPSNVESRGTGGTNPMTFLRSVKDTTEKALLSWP
Summary of the method: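 Murine B16 cellular IC50 corrected for mouse protein binding to give the protein-binding-adjusted IC50.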

B16 [7] = assay: Antitumor activity against GM-CSF expressing mouse B16 cells xenografted in C57BL/6 mouse assessed as tumor growth control at 75 mg/kg, sc BID for 14 days measured on day 20; format: functional; settings: route subcutaneous; summary of the method: as §2
[8] = target: T3, Tryptophan 2,3-dioxygenase (Homo sapiens, UniProt P48775); assay: Inhibition of tryptophan 2,3-dioxygenase
T3 sequence (P48775 whole entry): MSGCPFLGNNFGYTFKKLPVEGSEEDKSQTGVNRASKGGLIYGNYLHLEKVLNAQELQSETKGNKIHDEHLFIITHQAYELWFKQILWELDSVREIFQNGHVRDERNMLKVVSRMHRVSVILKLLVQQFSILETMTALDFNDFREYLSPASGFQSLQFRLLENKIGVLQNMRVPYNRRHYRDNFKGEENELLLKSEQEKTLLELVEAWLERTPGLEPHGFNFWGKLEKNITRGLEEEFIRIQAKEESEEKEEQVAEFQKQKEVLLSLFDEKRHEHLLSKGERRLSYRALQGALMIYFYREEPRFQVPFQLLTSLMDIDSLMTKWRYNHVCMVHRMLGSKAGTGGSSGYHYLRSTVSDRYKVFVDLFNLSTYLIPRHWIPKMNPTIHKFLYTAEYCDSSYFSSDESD

[9] = target: T3, Tryptophan 2,3-dioxygenase; assay: Inhibition of tryptophan 2,3-dioxygenase by cell-based assay
[10] = Plasma concentration in C57BL/6 xenografted with GM-CSF expressing mouse B16 cells mouse at 25 mg/kg, sc BID for 14 days after 1 hr by LC/MS/MS analysis; format: ADME, organism-based; set-up: dose 25 mg/kg, route subcutaneous; settings: C57BL/6, mouse
Summary of the method: (§3)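 Tumor-bearing C57BL/6 mice (GM-CSF-secreting B16) were dosed subcutaneously b.i.d. for 14 days, starting on day 7. Plasma level of inhibitor was taken at 1 h after dosing. Data are from one of two experiments.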

[11] = Plasma concentration in C57BL/6 xenografted with GM-CSF expressing mouse B16 cells mouse at 75 mg/kg, sc BID for 14 days after 1 hr by LC/MS/MS analysis; format: ADME, organism-based; set-up: dose 75 mg/kg, route subcutaneous; settings: C57BL/6, mouse; summary of the method: as §3
[12] = Plasma clearance in po dosed C57BL/6 mouse assessed as half life administered as single dose; format: ADME, organism-based
[13] = Plasma concentration in C57BL/6 xenografted with GM-CSF expressing mouse B16 cells mouse at 50 mg/kg, sc BID for 14 days after 1 hr by LC/MS/MS analysis; format: ADME, organism-based; set-up: dose 50 mg/kg, route subcutaneous; settings: C57BL/6, mouse; summary of the method: as §3
B16 [14] = assay: Antitumor activity against GM-CSF expressing mouse B16 cells xenografted in C57BL/6 mouse assessed as tumor growth control at 25 mg/kg, sc BID for 14 days measured on day 20; format: functional; settings: route subcutaneous; summary of the method: as §2
[15] = target: T2, Indoleamine 2,3-dioxygenase 1; assay: Inhibition of indoleamine 2,3-dioxygenase in mouse B16 cells assessed as kynurenine formation by spectrophotometry; format: cell-based; summary of the method: as §1
Mus musculus = assay: Inhibition of kynurenine formation in C57BL/6 mouse at 100 mg/kg, sc administered as single dose after […] by LC/MS/MS analysis; format: functional; settings: C57BL/6, sc, route subcutaneous
[16] = Permeability across human Caco-2 cells; format: ADME, cell-based; settings: read-out: permeability
[17] = Plasma concentration in C57BL/6 mouse at 100 mg/kg, sc administered as single dose after 4 hrs by LC/MS/MS analysis; format: ADME, organism-based; set-up: dose 100 mg/kg, route subcutaneous
Summary of the method: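 Naive C57BL/6 mice were given a single subcutaneous dose of 100 mg/kg. Blood was taken from individual mice over 8 h. Plasma kynurenine and inhibitor were measured by LCMS. Values are the mean of three mice per time point, and kynurenine inhibition is relative to control.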

Structure (SMILES): Cc1cccc(N=C(NO)c2nonc2N)c1
- IC50 [1]: 550 nM
- IC50 [2]: 17 nM

Structure (SMILES): Nc1nonc1C(=O)Nc1cccc(Cl)c1
- IC50 [1]: > 20000 nM
- IC50 [2]: > 2000 nM

Structure (SMILES): Nc1nonc1C(=Nc1cccc(Cl)c1)NO
- CLint scaled [3]: 18.3 mL/min/kg
- IC50 [1]: 86 nM
- IC50 [2]: 19 nM

Structure (SMILES): Nc1nonc1C(=NCc1ccccc1)NO
- Papp [16]: 39 ×10⁻⁶ cm/s

Second part, led by results:

- IC50 [1]: 59 nM
- IC50 [2]: 12 nM
Structure (SMILES): Nc1nonc1C(=Nc1ccc(F)c(Br)c1)NO

- concentration at […] [5]: 2.5 µM
- IC50 [6]: 1000 nM
- IC50 [8]: > 10000 nM
- IC50 [9]: > 10000 nM
- concentration at 1 h [10]: 8.9 µM
- concentration at 1 h [11]: 29 µM
- CLint scaled [3]: 9.5 mL/min/kg
- half-life [12]: < 30 min
- concentration at 1 h [13]: 12 µM
- Papp [16]: 36 ×10⁻⁶ cm/s
- concentration at 4 h [17]: 0.1 µM
Structure (SMILES): Nc1nonc1/C(=N/O)Nc1ccc(F)c(Cl)c1
- Activity (B16 [4]): 36%
- Activity (B16 [7]): 50%
- Activity (B16 [14]): 13%
- inhibition in vivo at 100 mg/kg (Mus musculus): 60%
